B1: tRNA (parent)
chain: GUUCCGUUGGCGUAAUGGUAACGCGUCUCCCUCCUAAGGAGAAGACUGCGGGUUCGAGUCCCGUACGGAACG

This sample holds only a part of the variants without activity.

This series covers variants of B1. Briefly: yeast fitness relative to wild type (ratio to wild type); higher = fitter; tRNA-Arg(CCU), competitive growth, 37 C, YPD. The procedure, abridged: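 Changes in genotype frequencies gave Darwinian fitness relative to wild type. Frequencies were read by 100-nucleotide paired-end sequencing of gene amplicons before and after pooled Saccharomyces cerevisiae strains, carrying tRNA-Arg(CCU) gene variants at the native locus, were competed in YPD at 37°C for 24 hours in six replicates. A genotype was kept only with ≥ 100 starting reads, and estimates < 0.5 were set to 0.5.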
For GUUCCGUUGGCGUAAUGGUCACGCGUCUCCCUCCUACGGACAAGACUGCGCGUUCGAGUCCCGUACGGAACG, the yeast fitness was at most 0.5. The result for GUUCCGUUGGCGUAAUGGUCACGCGUCUCCCUCCUAAGGAGUAGACUGCGGGUUCGAGUCCCGUUCGGAACG reads 0.553. In the case of GUUCCGUUGGCGUAAUGGGAACGCGUCUCCUACCUAAGGAGAAGUCUGCGGGUUCGAGUCCCGUACGGAUCG it was at most 0.5; in that of GUUCCGUUGGCGUAAUGGUCACGCGUCUCCCUCCUACGGAGAGGACUGCGGGUUCGAGUCCUGUACGGAACG, at most 0.5; in that of GUUCCGUUGGCGUAAUGGUCCCGCGUCUCCCUCCUAAGGAGAAGACUGCGGGUUCGAGUCACGUACCGAACG, at most 0.5. For GUUCCGUUGGCGUAAUGGGAACGCGUCUCCCUCGUAAGGAGAAGACUGCGGGUUCGAGUCCCGUACGGCACG, the yeast fitness turned out to be 0.504. In the case of GUUCCGUUGGCGUAAUGGGAACGCGUCUCCCUCCUAAGGAGAAGACUGCGGGUUCGAGUCCCGUACGCAACG it was 0.802. In the case of GUUCCGUUGGCGUAAUGGGAACGCGUCUCCCUCCCAAGGAGACGACUGCGGCUACGAGUCCCGUACGGAACG it was at most 0.5.

GUUCCGUUGGCGUAAUGGUCCCGCGUCUCCCUCCUAAGGAGAAGGCUGCGGGUUCGAGUCCCGUACGGAACG: the yeast fitness was at most 0.5.

For GUUCCGUUGGCGUAAUGGGAACGCGUCUCCCUCCUAAGGAGAAGACUGUGGGUUCGAGUCCCGUACGGAACG, the yeast fitness stood at 0.859.

With GUUCCGUUGGCGUAAUGGGAACGCGUCUCCCUGCUACGGAGAAGACUGGGGGUUCGAGUCCCGUACGGAACG, the yeast fitness was at most 0.5. In the case of GUUCCGUUGGCGUAAUGGUCACGCGUCUCCCUCCUAAGGGGAAGACUGCGGGUUCGAGUCCCGUACGGAACG, the yeast fitness was 0.647. In the case of GUUCCGUUGGCGUAAUGGUCACGCGUCUCCCUCCUAAGGAGAAGACUGCGGGUUCGAGUCCCGUCCGGAACG it was 0.957.

Consider GUUCCGUUGGCGUAAUGGUCACGCGUCUCCCUCCUAAGGGGAAGACUGCGGGUUCGAGUCCCGUGCGGAACG, for which the yeast fitness was 0.57.

As to GUUCCGUUGGCGUAAUGGUCACGCGUCUCCCUCCUAGGGAGAAGCCUGCGGGUUCGAGUCCCGUACGGAACG, the yeast fitness is at most 0.5. Take GUUCCGUUGGCGUAAUGGGAACGCGUCUCCCUCUUAAGGAGAAGACUGCGGGUUCGAGUCCCGUACGGAACG: the yeast fitness was 0.687.

Consider GUUCCGUUGGCGUAAUGGUCACGCGUCUCCCUCCUAAGGAGAUGACUGCGGGUUCGAGUCCCGUACGGCACG, for which the yeast fitness is 0.605. GUUCCGUUGGCGUAAUGGGAACGCGUCUCCCUCCUAAGGAGAAGACUGCGGGUUCGAGUCCCCUACGGUACG: the yeast fitness is at most 0.5. On to GUUCCGUUGGCGUAAUGGGAACGCGUCUCCCUCCUAAGGAGAAGACUCCGGGUUCGAGUCCCGUACGGAACG, for which the yeast fitness came to 0.948. The result for GUUCCGUUGGCGUAAUGGUCACGCGUCUCCCUCCUAAGGAGAAGACUGCGGGUUCGAGUCCCGUACGGAUCG reads 1.12; that for GUUCCGUUGGCGUAAUGGGAACGCGUCUCCCUCCUAAGGAGAAGACUGCGGGUUCGAGUCCUGUACGGAACG, 0.857; that for GUUCCGUUGGCGUAAUGGUCGCGCGUCUCCCUCCUAAGGAGAAGACUGCGGGUUCGCGUCCCGUACGGAACG, 0.531. On to GUUCCGUUGGCGUAAUGGGAACGCGUCUCCCUCCUAAGGAGAAAAGUGCGGGUUCGAGUCCCGUACGGAACG, for which the yeast fitness is 0.946. The result for GUUCCGUUGGCGUAAUGGGAACGCGUCUCCCUCCUAAGGAGAAGACUGCUGGUUCGAAUCCCGUAUGGAACG reads 0.541; that for GUUCCGUUGGCGUAAUGGUCACGCGUCUCCCUCCUAAGGAGCAGACUACGGGUUCGAGUCCCGUACGGAACG, 0.591. Take GUUCCGUUGGCGUAAUGGUCGCGCGUCUCCCUCCUAAGGAGAAGACUGCGGGUUCGAGUCCCGUACGGCACG: the yeast fitness is 0.825. In the case of GUUCCGUUGGCGUAAUGGUCACGCGUCUCCCUCCUACGGAGAAGACUGCGGGUUCGAGUCCCGUAUGGAACG it was at most 0.5; in that of GUUCCGUUGGCGUAAUGGGAACGCGUCUCCCUCCUAAGGAGAAGACUGUGGGUUCGAGUCCAGUACGGAACG, 0.598. The result for GUUCCGUUGGCGUAAUGGGAACGCGACCCCCUCCUAAGGAGAAGACUGCGGGUUCGAGUCCCGUACGGAACG reads at most 0.5; that for GUUCCGUUGGCGUAAUGGGAACGCGUCUCCCUCCUAAGGAGAAGACUGCGGCUUCGAGUCCAGUACGGAACG, at most 0.5; that for GUUCCGUUGGCGUAAUGGUCACGCGUCUCCCUCCUAAGGCGAAGACUCCGGGUUCGAGUCCCGUACGGAACG, 0.719.

In the case of GUUCCGUUGGCGUAAUGGUCACGCGUCUCCCUCCUGAGGAGAAGACUACCGGUUCGAGUCCCGUACGGAACG, the yeast fitness is at most 0.5.

In the case of GUUCCGUUGGCGUAAUGGUCGCGCGUCUCCCUCCUAAGGAGAAGACUGCGGGUUCGAGUCCCGUACGGAACG, the yeast fitness was determined as 0.953.

On to GUUCCGUUGGCGUAAUGGUCACGCGUCUCCCUCCUAAGGAGAAGACUGCGGGUUCGGGUCCCAUACGGAACG, for which the yeast fitness amounted to 0.558. Consider GUUCCGUUGGCGUAAUGGUCGCGCGUCUCCCUCCUAAGGAGAAGACUGCGGGUUCGAGUCCCGUACCGAACG, for which the yeast fitness came to 0.712.

Consider GUUCCGUUGGCGUAAUGGGAACGCGUCUCCCUCCUAAGGAGAAGACUGCGGGUUCGAGUCUCGUACGGAACG, for which the yeast fitness came to 0.77. As to GUUCCGUUGGCGUAAUGGGAACGCGUCUCCCUCCUAAGGAGAAGACUGCGGGUUUGAGUCCCGUACGGAACG, the yeast fitness turned out to be 0.762. The result for GUUCCGUUGGCGUAAUGGGAACGCGUCUCCCUCCUAAGGAGAAGAGUGCGGGUUCGCGUCCCGUACGGAACG reads at most 0.5; that for GUUCCGUUGGCGUAAUGGUCAGGCGUCUACCUCCUAAGGAGAAGACUGCGGGUUGCAGUCCCGUACGGAACG, at most 0.5. The result for GUUCCGUUGGCGUAAUGGUCUCGCGUCUCCUUCCUAAGGAGAAGACUGCGGGUUCGAGUUCCGUUCGGAACG reads at most 0.5.

As for GUUCCGUUGGCGUAAUGGUCACGCGUCUCCCUCCUCAGGACAAGACUGCGGGUUCGAGUCCCGUACCGGACG, the yeast fitness was at most 0.5. In the case of GUUCCGUUGGCGUAAUGGUCACGCGUCUCCCUCCUAAGGAGCAGACUGCGGGUUCGAGUCCCGUACGGUACG, the yeast fitness is 0.576. The result for GUUCCGUUGGCGUAAUGGGAACGCGUCUCCCGCCUAAGGAGAAGACUGCGGGUUCGAGUCCCGUACGGAACG reads 0.62; that for GUUCCGUUGGCGUAAUGGUCAGGCGUCUCCCUCCUAAGGAGAAGACUGCGGGUUCGAGUACCGUACGGAACG, at most 0.5; that for GUUCCGUUGGCGUAAUGGGAACGCGUCUCCCUCCUAAGGAGAAGACUGCGGGUUCGAGUUGCGUACAGAACG, at most 0.5. Take GUUCCGUUGGCGUAAUGGUCUCGCGUCUCCCUCCUAAGGAGUAGACUGCGGGUUCGAGUCCCGUACGGAACG: the yeast fitness is at most 0.5. In the case of GUUCCGUUGGCGUAAUGGUCACGCGUCUCCCUCCUAAGGAGAAGACUGCGGGUUCGUGUCCCGUUCGGAACG it was 0.571. In the case of GUUCCGUUGGCGUAAUGGUCGCGCGUCUCCCUCCUAAGGAGAAGUCUGCGGGUUCGAGUCCCGUACCGAACG it was 0.61; in that of GUUCCGUUGGCGUAAUGGGAACGCGUCGCCCUCCUUAGGAGAAGAUUGCGGGUUCGAGUCUCGUACGGAACG, at most 0.5. The result for GUUCCGUUGGCGUAAUGGUCACGCGUCUCCCUCCUAAGGAGAAGACUGCGGGUUCGAGUCCCGUACGGAACG reads 1.01. Take GUUCCGUUGGCGUAAUGGUCGCGCGUCUCCCUCCUAAGGAGAAGCCUGCGGGUUCGAGUCCCGUACGGAACG: the yeast fitness amounted to 0.687. In the case of GUUCCGUUGGCGUAAUGGUCUCGCGUGUCCCUCCUAAGGAGUAGACUGCGGGUUCGAGUCCCGUACGGCACG, the yeast fitness was at most 0.5.

With GUUCCGUUGGCGUAAUGGUCAGGCGUCUCCCUUCUAAGGAGAAGUCUGCGGGUUCGAGUCCCGUACGGAACG, the yeast fitness was at most 0.5. In the case of GUUCCGUUGGCGUAAUGGUCACGCGUCUCCCUCCUAAGGAGACGACUGCGGGUUCGAGUCCCGUACGGAACG it was 0.816. In the case of GUUCCGUUGGCGUAAUGGGAACGCGUCUCCCUCCUAAGGAGAAGACAGCGGGUUCGAGUCCCGUACGGAACG, the yeast fitness amounted to 0.771. In the case of GUUCCGUUGGCGUAAUGGGAACGCGUCCCCCUCCUAAGGAGCAGACUGCGGGUUCGAGUCCCGUACGGAACG it was 0.669; in that of GUUCCGUUGGCGUAAUGGGAACGCGUCUCCCUCCUAAGGAGAAGACUGCGGGUUCAAGUUCCGUACGGAACG, 0.69; in that of GUUCCGUUGGCGUAAUGGUCACGCGUCUCCCUCCUAAGGUGAAGACUGCGGGUUCGAGUCCCGUUCCGAACG, at most 0.5.

Regarding GUUCCGUUGGCGUAAUGGUCACGCGUCUCCCUCCUAAGGAGAAGCUUGCGGGUUCGAGUCCCGUACGGAACG, the yeast fitness worked out at 0.587. The result for GUUCCGUUGGCGUAAUGGUCACGCGUCUCCCUCCUAAGGAGUAGACUGCGGGUUCGAGUCCCGUACGGAACG reads 0.782; that for GUUCCGUUGGCGUAAUGGGAACGCGUCUCCCUCCUAAGGAGAAGACUGAGGGUUCGAGUCCGGUAUGGAGCG, at most 0.5; that for GUUCCGUUGGCGUAAUGGUCCCCCGUCUCGCUCCUAAGGAGAAGACUGCGGGUUCGAGUCCCGUUUGGAACG, at most 0.5. The result for GUUCCGUUGGCGUAAUGGGAACGCGUCUCCCUCCUAAGGAGAAGACUGCGGGUUGGAGUCCCGUAUGGAACG reads 0.536; that for GUUCCGUUGGCGUAAUGGUCACGCGUCUCCCUCCUGAGGAGAAGACUGCGGGUUCGAGUCCCGUACGGAACG, 0.908. The result for GUUCCGUUGGCGUAAUGGUCACGCGUCUCCCUCCUAAGGGGAAGACUGCGGGUUCGAGUGCCGUACGGAACG reads at most 0.5; that for GUUCCGUUGGCGUAAUGGUCACGCGUCUCCCUCCUUAGGAGAAGACUGCGGGAUCGAGUCCCGUACGGAACG, at most 0.5; that for GUUCCGUUGGCGUAAUGGUCAAGCGUCUCCCUCCUCAGGAGAAGACUGCGGGUUCGAGUCCCGUACGGUACG, at most 0.5. As for GUUCCGUUGGCGUAAUGGUCUCGCGUGUCCCCCCGAAGGAGAAGACUGCGGGUUCGAGUCCCGUACGGAACG, the yeast fitness was at most 0.5. The result for GUUCCGUUGGCGUAAUGGGAACGCGUCUCCCUGCUAAGGAGAAGACAGCGGGUUCGAGUCCCGUACGGAACG reads 0.542. In the case of GUUCCGUUGGCGUAAUGGUCACGCGUCUCCCUCCUAGGGAGGAGACUGCGGGUUCGAGUCCCGUACGCAACG it was at most 0.5; in that of GUUCCGUUGGCGUAAUGGUCACGCGUCUCCCUCCUAAGGGGAAGACUGCGGGUUCGAGUCCGGUACGGAACG, 0.864.

Take GUUCCGUUGGCGUAAUGGUCACGCGUCUCCCUCCUUAGCAGAAGACUGCGGGUUCGAGUCCCGUACGGAACG: the yeast fitness is 0.618. As to GUUCCGUUGGCGUAAUGGUCAAGCGUGUCCCUCCUAAGGAGAAGACUGCGCGUUCGAGUCCCGUACGGAACG, the yeast fitness is at most 0.5. For GUUCCGUUGGCGUAAUGGGAACGCGUCUCCCUCCUAACGAGAAGACUGCGGGUUCGAGUCCCGUACGGAACG, the yeast fitness was determined as 0.637. In the case of GUUCCGUUGGCGUAAUGGGAACGCGUCACCCUCCUAAGGAGAAGACUGCGGGUUCGAGUCCCGUACGGAACG it was 0.613.

The values are drawn from the RNAGym collection of RNA variant scans (doi:10.1126/science.aae0568).
